Laboratory results published in ChEMBL document CHEMBL1140973, “New Pd(II) complexes of the synthesized 1-N-substituted thiosemicarbazones of 3-indole carboxaldehyde: characterization and antiamoebic assessment against E. histolytica” (Eur J Med Chem, 2008).

Legend:
HEK293 (human) = experiment: Cytotoxicity against human HEK293 cells after 44 hrs by MTT assay; details: HEK293, 44 h
Entamoeba histolytica = experiment: Antiamoebic activity against Entamoeba histolytica HM1:IMSS after 72 hrs by microplate method; format: functional, organism-based
Procedure, shortened: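 E. histolytica HM1:IMSS trophozoites in a microplate assay. Samples in DMSO plus medium (1 mg/mL), diluted to 0.1 mg/mL, then twofold serial dilutions. Inoculum 1.7 × 10^4 amoebae/well (viability by trypan blue), N2-gassed, 37 °C for 72 h. Cells methanol-fixed, eosin-stained, dye released in 0.1 N NaOH, OD 490 nm. % inhibition vs untreated control against log dose; IC50 by linear regression.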

[1] = Safety index, IC50 for transformed human kidney epithelial cells to IC50 for Entamoeba histolytica HM1:IMSS
[2] = Safety index, IC50 for human […] to IC50 for Entamoeba histolytica HM1:IMSS; format: toxicity, cell-based; details: read-out: Ratio IC50
Procedure, shortened: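 Safety index = IC50 in human kidney epithelial cells (MTT, 44 h + 4 h) divided by IC50 against E. histolytica HM1:IMSS (microplate eosin assay, 72 h).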

| SMILES | IC50 (HEK293 (human)) [µM] | IC50 (Entamoeba histolytica) [µM] | selectivity ratio [1] | selectivity ratio [2] |
| --- | --- | --- | --- | --- |
| CC(C)CNC(=S)N/N=C\c1c[nH]c2ccccc12 | > 100 | 5.76 | > 17.4 |  |
| NC(=S)N/N=C\c1c[nH]c2ccccc12 | > 100 | 11.5 | > 8.68 |  |
| CCCCN(C)C(=S)N/N=C\c1c[nH]c2ccccc12 | > 100 | 5.5 | > 18.2 |  |
| S=C(NCc1ccccc1Cl)N/N=C\c1c[nH]c2ccccc12 | > 100 | 3.28 | > 30.5 |  |
| Cc1ccc(NC(=S)N/N=C\c2c[nH]c3ccccc23)cc1 | > 100 | 3.25 | > 30.8 |  |
| Fc1ccc(NC(=S)N/N=C\c2c[nH]c3ccccc23)c(F)c1 |  | 6.05 |  | > 16.5 |
| CCN(CC)C(=S)N/N=C\c1c[nH]c2ccccc12 | > 100 | 2.58 | > 38.8 |  |
| CCCCNC(=S)N/N=C\c1c[nH]c2ccccc12 | > 100 | 4.09 | > 24.4 |  |
| Cc1ccccc1NC(=S)N/N=C\c1c[nH]c2ccccc12 | > 100 | 2.05 | > 48.8 |  |
| CN(Cc1ccccc1)C(=S)N/N=C\c1c[nH]c2ccccc12 | > 100 | 2.46 | > 40.6 |  |
| Cc1cccc(NC(=S)N/N=C\c2c[nH]c3ccccc23)c1 | > 100 | 1.29 | > 77.5 |  |
| CCCNC(=S)N/N=C\c1c[nH]c2ccccc12 | > 100 | 6.84 | > 14.6 |  |
| CC(C)NC(=S)N/N=C\c1c[nH]c2ccccc12 | > 100 | 7.64 | > 13.1 |  |
| Cc1ncc([N+](=O)[O-])n1CCO [METRONIDAZOLE] | > 100 |  | > 55.2 |  |
